Screening results (PubChem)
In the library only some 1.6% were active in any assay of this set; here they are far more common.
HNF4A DNA FP: change in binding of human HNF4 alpha to DNA; HNF4a-FITC DNA binding, fluorescence polarization, 1 h; activity change, % at 10 µM; hit rate 0.3% among 360,000; AID 1224865; in the data active = activity change above about 30%, passing the limit was not always enough
CSN inh: inhibitors of human CSN-mediated cullin deneddylation | Q92905 | Purified CSN, SCF-Nedd8-OG deneddylation, fluorescence polarization | inhibition, % at 12.5 µM | hit rate 0.38% among 360,000;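 active = pattern-corrected inhibition above about 35%, with an unprinted fluorescence ratio check between 0.5 and 1.5, limit read from the data, passing the limit was not always enough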
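Schedule: reaction 90 min, room temperature / Assay system: HEK293T-derived human Csn5 enzyme / Input: Csn5 at 0.24 nM final / Measure: inhibition of Csn5 cleavage, % / Control set: substrate-only high control, full reaction low control / Technique: fluorescence polarization of the substrate / Buffer or medium: Tris/NaCl/DTT buffer, pH 7.5 / Reagent: SCFSkp2-Nedd8OG substrate at 10 nM final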
PKA-R2B activ: PKA-R2B complex activation. P22694+P31323. PKA-R2B holoenzyme dissociation, Cy5-IP20 fluorescence polarization; R2B truncated from residue 108, S112A mutant; 0% DMSO only, 100% 113 µM cGMP. activation, % at 11.4 µM. hit rate 0.079% among 340,000. AID 504700;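 active = activation above a cutoff set at the mean over all compounds plus 3 SD, cut at about 18% in these data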;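 note: higher means more holoenzyme dissociation and a rise in polarization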
TPT1 inh: blocks Candida albicans tRNA 2'-phosphotransferase. recombinant caTPT1, FP RNA substrate dephosphorylation. inhibition, % at 5 µM. hit rate 0.81% among 300,000. AID 1962;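 active = inhibition above the mean of all tested compounds plus 3 SD, set per screening campaign, cut at about 24% in these data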
PKA-R1A act: activates the PKA-R1A holoenzyme complex; P00514+P68181; PKA-R1A dissociation, Cy5-IP20 fluorescence polarization; scaled: DMSO 0%, 113 µM cGMP 100%; activation, % at 11.4 µM; hit rate 0.083% among 340,000; AID 504707;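 active = percent activation above the mean of all tested compounds plus 3 SD, cut at about 19% in these data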;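 note: higher means more PKAc released from R1A so a rise in polarization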
Rpn11 inh: Rpn11 (human) deubiquitinase inhibition; AID 588493; hit rate 0.59% among 360,000; calls only at 20 µM; human 26S proteasome, Ub4-pepOG fluorescence polarization; 20S core pre-blocked with epoxomicin; O00487;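 active = inhibition at 20 µM, scaled to each plate's controls, above about 33%, limit read from the data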
Rpn11 inh conf: Rpn11 inhibition confirmation, single concentration | purified human 26S proteasome, Ub4-pepOG fluorescence polarization; proteasome pretreated with epoxomicin | AID 602318 | inhibition, % at 20 µM | shares compounds with Rpn11 inh | hit rate 29% among 1,900
MMP-2 inh: counter-screen for RPN11 inhibitors: inhibition of human MMP-2; shares compounds with Rpn11 inh; recombinant MMP-2, FRET peptide cleavage fluorescence; inhibition, % at 20 µM; hit rate 4% among 1,900; AID 602330;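 note: human MMP-2 activated beforehand with APMA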
Target sequence (P08253 whole entry, looked up): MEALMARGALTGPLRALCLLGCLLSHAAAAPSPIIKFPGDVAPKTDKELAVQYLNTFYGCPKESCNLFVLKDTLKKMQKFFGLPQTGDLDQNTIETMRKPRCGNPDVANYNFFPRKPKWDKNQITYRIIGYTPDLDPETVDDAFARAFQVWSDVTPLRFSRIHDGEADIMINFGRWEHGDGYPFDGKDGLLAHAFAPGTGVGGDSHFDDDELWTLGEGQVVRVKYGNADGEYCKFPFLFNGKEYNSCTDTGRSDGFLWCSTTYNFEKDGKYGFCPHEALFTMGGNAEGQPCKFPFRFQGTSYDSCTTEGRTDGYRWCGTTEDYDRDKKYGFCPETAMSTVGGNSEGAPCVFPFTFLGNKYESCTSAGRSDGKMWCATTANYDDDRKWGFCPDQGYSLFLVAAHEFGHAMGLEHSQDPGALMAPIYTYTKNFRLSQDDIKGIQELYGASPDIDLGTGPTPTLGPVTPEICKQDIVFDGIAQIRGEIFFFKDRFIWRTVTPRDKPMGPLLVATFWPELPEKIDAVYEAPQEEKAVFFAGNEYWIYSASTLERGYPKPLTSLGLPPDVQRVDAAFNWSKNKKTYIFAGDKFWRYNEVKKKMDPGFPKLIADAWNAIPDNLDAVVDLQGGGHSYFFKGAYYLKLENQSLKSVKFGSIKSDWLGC
Thrombin inh: thrombin (bovine) inhibition counter-screen. hit rate 13% among 1,900. inhibition, % at 20 µM. AID 602333. bovine thrombin cleavage of Ub4-pepOG, fluorescence polarization. shares compounds with Rpn11 inh;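 active = mean inhibition at least 40% at 20 µM, or signal 3 deviations below plate average, so some actives read negative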
Each line names hits and unclear results; the compound was inactive in the other large screens (follow-up assays come after a bar, where shown); ! = not confirmed by another sample. Cut-off read from the data, not from the text of the source, unless noted: active = inhibition above about 40%; inactive = the rest.

S=C(NNc1ccnc2cc(Cl)ccc12)Nc1ccc(Cl)cc1Cl	Rpn11 inh active | Rpn11 inh conf inactive | MMP-2 inh 48 | Thrombin inh inactive
Cc1cccc(NC(=O)C(C)SCc2nc3sc4c(c3c(=O)[nH]2)CCCC4)n1 (stereo unspecified)	Rpn11 inh active | Rpn11 inh conf inactive | MMP-2 inh inactive | Thrombin inh inactive
CCc1cccc(NC(=O)CCc2nc3sc4c(c3c(=O)[nH]2)CCCC4)c1	Rpn11 inh active | Rpn11 inh conf inactive | MMP-2 inh inactive | Thrombin inh 45.4
CCc1cc(Cn2nc(-c3ccccc3)cc2C(=O)NCc2ccccc2OC)on1	none
Cc1onc(-c2c(Cl)cccc2Cl)c1NC(=O)NC1CCSC1 (stereo unspecified)	none (no result: PKA-R2B activ, PKA-R1A act)
COc1ccc(-n2c(SCC(=O)NCC3CCCO3)nc3ccccc3c2=O)cc1Cl (stereo unspecified)	Rpn11 inh active (no result: TPT1 inh) | Rpn11 inh conf inactive | MMP-2 inh inactive | Thrombin inh inactive
CCCn1c(NC(=O)C2COc3ccccc3O2)nc2ccccc21 (stereo unspecified)	Rpn11 inh active | Rpn11 inh conf inactive | MMP-2 inh inactive | Thrombin inh inactive
COc1ccccc1NC(=O)CCc1nc2sc3c(c2c(=O)[nH]1)CCCC3	Rpn11 inh active | Rpn11 inh conf 67.1 | MMP-2 inh inactive | Thrombin inh inactive
CCOCCCNC(=O)N[C@@H](Cc1ccccc1)C(=O)OC	Rpn11 inh active | Rpn11 inh conf inactive | MMP-2 inh inactive | Thrombin inh inactive
CCOc1ccc(OCc2nnc(SCC(=O)NC3CCS(=O)(=O)C3)n2-c2ccc(Cl)cc2)cc1 (stereo unspecified)	none
COc1ccc(CCNc2ccc(C(CC(N)=O)NC(=O)Cc3cccc4ccccc34)cc2[N+](=O)[O-])cc1 (stereo unspecified)	Rpn11 inh active | Rpn11 inh conf 52.1 | MMP-2 inh inactive | Thrombin inh inactive
O=C(O)c1ccccc1Nc1cc(Cl)c2nonc2c1[N+](=O)[O-]	none
C=CCn1c(SCC(=O)Nc2ccc(-c3nc4ccc(C)cc4s3)cc2)nnc1-c1ccccc1	Rpn11 inh active | Rpn11 inh conf 80.6 | MMP-2 inh inactive | Thrombin inh inactive
O=C(O)c1ccc(N=Nc2c(O)ccc3ncccc23)cc1	Rpn11 inh active | Rpn11 inh conf inactive | MMP-2 inh inactive | Thrombin inh inactive
CCn1c(=S)sc2c(=O)n(CC(=O)NCCCc3ccccc3)c(C)nc21	none
CCOC(=O)CC(=O)CSc1nc(-c2cccnc2)ccc1C#N	Rpn11 inh active | Rpn11 inh conf inactive | MMP-2 inh inactive | Thrombin inh inactive
O=[N+]([O-])c1ccc(N=Cc2sc3ccccc3c2O)cc1	TPT1 inh 51, Rpn11 inh active | Rpn11 inh conf inactive | MMP-2 inh inactive | Thrombin inh inactive
Cc1ccc(NC(C(=O)c2ccccc2)c2ccccc2)cc1 (stereo unspecified)	none (no result: TPT1 inh)
NS(=O)(=O)c1ccc(N/C=C\C(=O)c2ccc3ccccc3c2)cc1	Rpn11 inh active | Rpn11 inh conf 67.1 | MMP-2 inh inactive | Thrombin inh inactive
CC(C)N1CCc2c(sc(NC(=O)c3ccc([N+](=O)[O-])o3)c2C(N)=O)C1	none
Cc1nn2c(N3CCCC3)c3c(nc2c1-c1ccccc1)CCC3	Rpn11 inh active (no result: PKA-R2B activ, PKA-R1A act) | Rpn11 inh conf inactive | MMP-2 inh inactive | Thrombin inh inactive
N#CC(=C=[N-])c1nc2ccccc2nc1-[n+]1ccccc1	CSN inh 44, Rpn11 inh active! | Rpn11 inh conf inactive | MMP-2 inh inactive | Thrombin inh inactive
Cc1nc(NN)nc(NCc2ccccc2)n1	none
COc1ccc(-c2nnc(CSc3nnc(-c4ccncc4)n3C3CCCCC3)o2)cc1OC	none
COc1ccc(C)cc1S(=O)(=O)N(CC(=O)N1CCOCC1)c1cc(C)cc(C)c1	none
O=C(NNC(=O)c1cccs1)c1ccccn1	none (no result: TPT1 inh)
CCNc1nc(Cl)nc(NCc2ccccc2)n1	Rpn11 inh active | Rpn11 inh conf inactive | MMP-2 inh inactive | Thrombin inh inactive
CCN(CC)CCN(C(=O)c1ccc(CN2CCCCC2)o1)C(C(=O)NC1CCCCC1)c1ccc(F)cc1 (stereo unspecified)	none
CCOC(=O)c1ccc(NCc2cccnc2)cc1	none
Cc1ccc(S(=O)(=O)N(C)CC(=O)O/N=C(\N)c2cccc([N+](=O)[O-])c2)cc1	Rpn11 inh active | Rpn11 inh conf inactive | MMP-2 inh inactive | Thrombin inh inactive
Cc1noc(C)c1NC(=O)N(C)C[C@H]1Oc2ccc(NS(=O)(=O)c3ccc(F)cc3)cc2C(=O)N([C@H](C)CO)C[C@@H]1C	Rpn11 inh active (no result: TPT1 inh) | Rpn11 inh conf inactive | MMP-2 inh inactive | Thrombin inh inactive
COc1cc(/C=N/NC(=O)C[n+]2ccccc2)cc(OC)c1OC(C)=O	none
NC(=O)CC(NC(=O)Cc1ccc(Cl)cc1)c1ccc(NC2CCCC2)c([N+](=O)[O-])c1 (stereo unspecified)	Rpn11 inh active | Rpn11 inh conf 47.2 | MMP-2 inh inactive | Thrombin inh inactive
Cn1cnnc1SCC(=O)Nc1ccc2nc(SCc3ccccc3)sc2c1	Rpn11 inh active | Rpn11 inh conf inactive | MMP-2 inh inactive | Thrombin inh inactive
COc1ccc(CN2CCNC(=O)C2CC(=O)N(C)Cc2nccn2C)cc1OC (stereo unspecified)	Rpn11 inh active | Rpn11 inh conf inactive | MMP-2 inh inactive | Thrombin inh inactive
C=CCn1c(=O)c(C(=O)Nc2ccccc2C(=O)OCC)c(O)c2ccccc21	none
CC(C)(C)NC(=O)c1ccc(Sc2ccccc2)c([N+](=O)[O-])c1	none
COC(=O)C(NC(=O)c1ccccc1)C(C)(C)SCc1ccccc1 (stereo unspecified)	none (no result: TPT1 inh)
O=C(NCc1ccc(F)cc1)C(C(=O)NCc1ccc(F)cc1)c1ncc(C(F)(F)F)cc1Cl	none
Cc1ccc(NC(=O)CCc2nc3sc4c(c3c(=O)[nH]2)CCCC4)nc1	Rpn11 inh active | Rpn11 inh conf 78.0 | MMP-2 inh inactive | Thrombin inh inactive
CC1(C)NC(=O)N(CC(O)COc2cc3ccccc3cc2C(=O)N2CCCCC2)C1=O (stereo unspecified)	Rpn11 inh active | Rpn11 inh conf inactive | MMP-2 inh inactive | Thrombin inh inactive
C=CCN1C(=O)CSC1=Nc1ccc(C(=O)O)cc1	none
